# According to ChEMBL document CHEMBL1122269, “Synthesis and biological evaluation of neutral derivatives of 5-fluoro-2'-deoxyuridine 5'-phosphate” (1983):
# Experiments:
# P388 [1] = experiment: Percentage increase in life span of murine leukemia P388 resistant to 5-FU, at a dose 108 mg/kg; type: functional; conditions: Mus musculus
# How it was run: (§1)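 P-388 model in male BDF₁ mice, six per group, average weight 23 g: 1×10^6 cells ip on day 0, then compound in 0.9% saline ip daily ×5 from 24 h. Mice were observed up to 60 days. % ILS = (T/C − 1) × 100, using median survival of treated mice versus saline-treated controls.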
# P388 [2] = experiment: Median survival time (MST) of murine leukemia P388 (1*10e 6 cells) sensitive to 5-FU in mice at dose of 108 mg/kg(ip); type: functional, Mus musculus
# How it was run: (§2)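 Male BDF₁ mice, six per group, average weight 23 g, were inoculated ip with 1×10^6 P-388 cells on day 0. Compound in 0.9% saline was given ip daily for 5 days from 24 h post-implant. Mice were followed for 60 days or until death, and median survival time was recorded. Saline-treated controls numbered 20 mice.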
# P388 [3] = experiment: Percentage increase in life span of murine leukemia P388 sensitive to 5-FU at dose 500 mg/kg; type: functional; conditions: Mus musculus; how it was run: as §1
# P388 [4] = experiment: Average percentage weight change on day 6 in murine leukemia P388 sensitive to 5-FU at a dose 180 mg/kg; type: functional, Mus musculus
# How it was run: (§3)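 Male BDF₁ mice, six per group, average weight 23 g, were inoculated ip on day 0 with 1×10^6 P-388 leukemia cells, either 5-FU-sensitive or 5-FU-resistant. Compound in 0.9% saline was given ip once daily for 5 consecutive days, starting 24 h after tumor transplantation. Saline-treated animals served as controls.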
# P388 [5] = experiment: Average percentage weight change on day 6 in murine leukemia P388 resistant to 5-FU at dose 300 mg/Kg; type: functional, Mus musculus; how it was run: as §3
# P388 [6] = experiment: Percentage increase in life span of murine leukemia P388 sensitive to 5-FU at dose 180 mg/kg; type: functional; conditions: Mus musculus; how it was run: as §1
# P388 [7] = experiment: Median survival time (MST) of murine leukemia P388 (1*10e 6 cells) resistant to 5-FU in mice, dose of 300 mg/kg(ip); type: functional, Mus musculus; how it was run: as §2
# P388 [8] = experiment: Average percentage weight change on day 6 in murine leukemia P388 sensitive to 5-FU at a dose 108 mg/kg; type: functional, Mus musculus; how it was run: as §3
# P388 [9] = experiment: Average percentage weight change on day 6 in murine leukemia P388 resistant to 5-FU at dose 108 mg/kg; type: functional, Mus musculus; how it was run: as §3
# P388 [10] = experiment: Average percentage weight change on day 6 in murine leukemia P388 sensitive to 5-FU at dose 500 mg/kg; type: functional, Mus musculus; how it was run: as §3
# P388 [11] = experiment: Percentage increase in life span of murine leukemia P388 sensitive to 5-FU at dose 108 mg/kg; type: functional; conditions: Mus musculus; how it was run: as §1
# P388 [12] = experiment: Average percentage weight change on day 6 in murine leukemia P388 resistant to 5-FU at dose 180 mg/kg; type: functional, Mus musculus; how it was run: as §3
# P388 [13] = experiment: Percentage increase in life span of murine leukemia P388 sensitive to 5-FU at dose 300 mg/kg; type: functional; conditions: Mus musculus; how it was run: as §1
# P388 [14] = experiment: Median survival time (MST) of murine leukemia P388 (1*10e 6 cells) sensitive to 5-FU in mice, dose of 300 mg/kg(ip); type: functional, Mus musculus; how it was run: as §2
# P388 [15] = experiment: Median survival time (MST) of murine leukemia P388 (1*10e 6 cells) sensitive to 5-FU in mice at dose of 180 mg/kg(ip); type: functional, Mus musculus; how it was run: as §2
# P388 [16] = experiment: Median survival time (MST) of murine leukemia P388 (1*10e 6 cells) sensitive to 5-FU in mice, dose of 500 mg/kg(ip); type: functional, Mus musculus; how it was run: as §2
# P388 [17] = experiment: Median survival time (MST) of murine leukemia P388 (1*10e 6 cells) resistant to 5-FU in mice, dose of 108 mg/kg(ip); type: functional, Mus musculus; how it was run: as §2
# P388 [18] = experiment: Percentage increase in life span of murine leukemia P388 resistant to 5-FU, at a dose 180 mg/kg; type: functional; conditions: Mus musculus; how it was run: as §1
# P388 [19] = experiment: Average percentage weight change on day 6 in murine leukemia P388 sensitive to 5-FU at dose 300 mg/kg; type: functional, Mus musculus; how it was run: as §3
# P388 [20] = experiment: Median survival time (MST) of murine leukemia P388 (1*10e 6 cells) resistant to 5-FU in mice, dose of 180 mg/kg(ip); type: functional, Mus musculus; how it was run: as §2
# P388 [21] = experiment: Percentage increase in life span of murine leukemia P388 sensitive to 5-FU, at dose 300 mg/kg; type: functional; conditions: Mus musculus; how it was run: as §1
# P388 [22] = experiment: Percentage increase in life span of murine leukemia P388 resistant to 5-FU, at a dose 300 mg/kg; type: functional; conditions: Mus musculus; how it was run: as §1
# P388 [23] = experiment: Average percentage weight change on day 6 in murine leukemia P388 sensitive to 5-FU at dose 108 mg/kg; type: functional, Mus musculus; how it was run: as §3
# P388 [24] = experiment: Percentage increase in life span of murine leukemia P388 resistant to 5-FU at dose 108 mg/kg; type: functional; conditions: Mus musculus; how it was run: as §1
# P388 [25] = experiment: Percentage increase in life span of murine leukemia P388 resistant to 5-FU at dose 180 mg/kg; type: functional; conditions: Mus musculus; how it was run: as §1
# P388 [26] = experiment: Median survival time (MST) of murine leukemia P388 (1*10e 6 cells) resistant to 5-FU in mice at dose of 180 mg/kg(ip); type: functional, Mus musculus; how it was run: as §2
# P388 [27] = experiment: Median survival time (MST) of murine leukemia P388 (1*10e 6 cells) resistant to 5-FU in mice at dose of 300 mg/kg(ip); type: functional, Mus musculus; how it was run: as §2
# P388 [28] = experiment: Median survival time (MST) of murine leukemia P388 (1*10e 6 cells) sensitive to 5-FU in mice at dose of 300 mg/kg(ip); type: functional, Mus musculus; how it was run: as §2
# P388 [29] = experiment: Percentage increase in life span of murine leukemia P388 sensitive to 5-FU, at dose 108 mg/kg; type: functional; conditions: Mus musculus; how it was run: as §1
# P388 [30] = experiment: Median survival time (MST) of murine leukemia P388 (1*10e 6 cells) resistant to 5-FU in mice at dose of 500 mg/kg(ip); type: functional, Mus musculus; how it was run: as §2
# P388 [31] = experiment: Median survival time (MST) of murine leukemia P388 (1*10e 6 cells) resistant to 5-FU in mice at dose of 108 mg/kg(ip); type: functional, Mus musculus; how it was run: as §2
# P388 [32] = experiment: Median survival time (MST) of murine leukemia P388 (1*10e 6 cells) sensitive to 5-FU in mice at dose of 500 mg/kg(ip); type: functional, Mus musculus; how it was run: as §2
# P388 [33] = experiment: Average percentage weight change on day 6 in murine leukemia P388 sensitive to 5-FU at dose 180 mg/kg; type: functional, Mus musculus; how it was run: as §3
# P388 [34] = experiment: Average percentage weight change on day 6 in murine leukemia P388 resistant to 5-FU at dose 500 mg/kg; type: functional, Mus musculus; how it was run: as §3
# P388 [35] = experiment: Percentage increase in life span of murine leukemia P388 resistant to 5-FU at dose 500 mg/kg; type: functional; conditions: Mus musculus; how it was run: as §1
# P388 [36] = experiment: Percentage increase in life span of murine leukemia P388 sensitive to 5-FU, at dose 180 mg/kg; type: functional; conditions: Mus musculus; how it was run: as §1
smiles,measurement,setting,value
O=c1[nH]c(=O)n([C@H]2C[C@H](O)[C@@H](COP3(=O)NCCCO3)O2)cc1F (some centres undefined),ILS at 108 mg/kg,P388 [1],0%
same,MST,P388 [2],12 days
same,ILS at 500 mg/kg,P388 [3],89%
same,Weight change,P388 [4],-13.9%
same,Weight change,P388 [5],-5%
same,ILS at 180 mg/kg,P388 [6],44%
same,MST,P388 [7],9 days
same,Weight change,P388 [8],-6.6%
same,Weight change,P388 [9],-3.4%
same,Weight change,P388 [10],-17.9%
same,ILS at 108 mg/kg,P388 [11],33%
same,Weight change,P388 [12],-3.7%
same,ILS at 300 mg/kg,P388 [13],55%
same,MST,P388 [14],14 days
same,MST,P388 [15],13 days
same,MST,P388 [16],17 days
same,MST,P388 [17],10 days
same,ILS at 180 mg/kg,P388 [18],0%
same,Weight change,P388 [19],-15.7%
same,MST,P388 [20],10 days
O=c1[nH]c(=O)n([C@H]2C[C@H](O)[C@@H](COP3(=O)OCCCO3)O2)cc1F,MST,P388 [2],10 days
same,ILS at 500 mg/kg,P388 [3],33%
same,ILS at 300 mg/kg,P388 [21],22%
same,ILS at 300 mg/kg,P388 [22],0%
same,Weight change,P388 [23],1.7%
same,ILS at 108 mg/kg,P388 [24],0%
same,ILS at 180 mg/kg,P388 [25],0%
same,Weight change,P388 [5],1.2%
same,MST,P388 [26],10 days
same,MST,P388 [27],10 days
same,MST,P388 [28],11 days
same,Weight change,P388 [9],6.3%
same,Weight change,P388 [10],-12.4%
same,Weight change,P388 [12],4.1%
same,ILS at 108 mg/kg,P388 [29],11%
same,MST,P388 [30],10 days
same,MST,P388 [31],10 days
same,MST,P388 [15],10 days
same,MST,P388 [32],12 days
same,Weight change,P388 [19],-8.8%
same,Weight change,P388 [33],0%
same,Weight change,P388 [34],0.6%
same,ILS at 500 mg/kg,P388 [35],0%
same,ILS at 180 mg/kg,P388 [36],11%
